Tests used:
[1] = system: L1210; test: Inhibitory activity of compound against L1210 leukemia cells in tissue culture; assay type: functional, cell-based; details: Mus musculus
Outline: (§1)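 L1210 leukemia cells in tissue culture were exposed for 48 h to compounds dissolved in DMSO, at up to 100 μM (highest concentration tested). Read-out was growth inhibition, reported as IC50 or as percent inhibition at 100 μM.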

[2] = system: A549; test: Inhibitory activity of compound against human A549 lung carcinoma cell line.; assay type: functional, cell-based
[3] = system: A121; test: Inhibitory activity of compound against human A121 ovarian cell line.; assay type: functional, cell-based
[4] = system: HT-29; test: Inhibitory activity of compound against HT-29 human colon adenocarcinoma cell line; […]; assay type: functional, cell-based
[5] = system: MCF7; test: Inhibitory activity of compound against human MCF-7 breast adenocarcinoma cell line.; assay type: functional, cell-based
[6] = system: L1210; test: Inhibitory activity of compound against L1210 leukemia cells in tissue culture at 100 uM; assay type: functional; details: Mus musculus; outline: as §1
[7] = system: HT-29; test: Inhibitory activity of compound against HT-29 human colon adenocarcinoma cell line; assay type: functional, cell-based

| IC50 [1] [µM] | IC50 [4] | SMILES | other results |
| --- | --- | --- | --- |
| > 100 |  | COc1c(C)cc(C(N)=O)c(O)c1C/C=C(\C)CCC(=O)O |  |
| > 100 | Not Active | COc1ccc(C(C)=O)c(O)c1C/C=C(\C)CCC(=O)O | IC50 [2]: > 32.5 µM; IC50 [3]: > 32.5 µM; IC50 [5]: > 32.5 µM |
| > 100 | Not Active | COc1ccc(C(N)=O)c(O)c1C/C=C(\C)CCC(=O)O |  |
| > 100 |  | COC(=O)c1cc(C)c(OC)c(C/C=C(\C)CCC(=O)O)c1O |  |
| > 100 | Not Active | COC(=O)c1ccc(OC)c(C/C=C(\C)CCC(=O)O)c1O |  |
| > 100 |  | COc1c(C)cc(C(C)=O)c(O)c1C/C=C(\C)CCC(=O)O |  |
|  |  | COc1c(Cl)cc(C(C)=O)c(O)c1C/C=C(\C)CCC(=O)O | inhibition at 100 µM [6]: 21% |
| > 100 |  | COc1c(Cl)cc(C(N)=O)c(O)c1C/C=C(\C)CCC(=O)O |  |
| < 0.2 |  | COc1c(C)c2c(c(O)c1C/C=C(\C)CCC(=O)O)C(=O)OC2 [MYCOPHENOLIC ACID] | IC50 [7]: 0.4 µM |

| SMILES | IC50 [1] [µM] | IC50 [4] | other results |
| --- | --- | --- | --- |
| COC(=O)c1cc(Cl)c(OC)c(C/C=C(\C)CCC(=O)O)c1O | 61 |  |  |
